A selection: hits, their analogues and other compounds. The true share with any hit is near 3.5%.
MrgX1 ag = activates human MrgX1 receptor signaling | Q96LB2 | MrgX1-HEK293 cells, Fluo-4 calcium fluorescence, agonist mode; active compounds read high | B-score at 10 µM | hit rate 0.44% among 310,000 | AID 588627;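 active = calcium response B-score plate-corrected fluorescence ratio at least 3 library SD, with starting fluorescence B-score inside 5 SD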
Target sequence (Q96LB2 whole entry, looked up): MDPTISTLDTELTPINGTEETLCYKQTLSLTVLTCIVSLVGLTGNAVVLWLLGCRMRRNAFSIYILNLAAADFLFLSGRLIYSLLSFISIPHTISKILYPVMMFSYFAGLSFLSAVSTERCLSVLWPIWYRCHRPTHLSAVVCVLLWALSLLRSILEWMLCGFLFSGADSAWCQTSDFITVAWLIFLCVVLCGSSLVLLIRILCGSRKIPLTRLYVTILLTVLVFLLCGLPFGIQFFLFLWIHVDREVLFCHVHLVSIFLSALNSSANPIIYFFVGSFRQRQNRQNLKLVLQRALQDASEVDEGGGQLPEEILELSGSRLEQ
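Test system: HEK293 cells stably expressing human MrgX1 receptor; amount: 15,000 cells per well; doses: compound delivered in addition one of three; times: overnight plating before 1 h dye loading; detection: Fluo-4 NW calcium-flux fluorescence, kinetic read; read-out basis: B-scored fluorescence response ratio; controls: positive and negative controls per plate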
MrgX1 PAM = allosterically activates human MrgX1 receptor signaling | Q96LB2 | MrgX1-HEK293, Fluo-4 calcium flux, FDSS; active compounds read high | B-score at 10 µM | hit rate 0.63% among 310,000 | AID 588675;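 active = plate-corrected calcium response at least 3 library SD above typical, normal starting fluorescence, not activating the receptor alone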;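 note: compound read alongside a low EC10 to EC30 dose of BAM8-22 agonist; peak minus trough fluorescence over baseline measured at the second addition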
RGS4 inh = inhibitors of human RGS4; HEK293 M3R/RGS4 inducible, Fluo-4 calcium flux; active compounds read high; triggered by carbachol at its EC20; B-score at 10 µM; hit rate 0.45% among 310,000;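 active = B-score, a plate-corrected calcium signal, over three deviations above library mean, with baseline fluorescence within five deviations of library mean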;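 note: RGS4 expression induced by doxycycline in cells with stable M3 receptor; B-score is computed from the integrated fluorescence ratio over baseline after carbachol; higher B-score means a larger calcium signal and so more RGS4 inhibition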
Target sequence (P49798 whole entry, looked up): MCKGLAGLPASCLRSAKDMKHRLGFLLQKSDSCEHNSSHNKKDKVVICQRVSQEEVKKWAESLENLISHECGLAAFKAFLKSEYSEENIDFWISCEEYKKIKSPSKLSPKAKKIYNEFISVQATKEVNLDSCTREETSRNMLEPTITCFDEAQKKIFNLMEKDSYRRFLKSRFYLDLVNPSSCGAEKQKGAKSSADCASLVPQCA
MrgX1 antag = blocks BAM8-22 activation of human MrgX1 receptor; hit rate 1.3% among 310,000; B-score at 10 µM; AID 588676; MRGX1-HEK293 calcium flux, Fluo-4, BAM8-22 antagonism; active compounds read low;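 active = calcium-response B-score plate-corrected more than 3 library SD below zero, starting fluorescence within 5 deviations, no agonist response on first addition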;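 note: peak minus trough fluorescence over baseline after final BAM8-22 challenge near maximal dose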
RGS4 pot = potentiators or activators of RGS4; B-score at 10 µM; hit rate 0.92% among 310,000; HEK293 M3R/inducible RGS4, carbachol calcium flux Fluo4; active compounds read low;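 active = B-score of the integrated calcium signal more than 4 SD below the library mean, with starting fluorescence not abnormally high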;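 note: negative B-score means reduced calcium response which marks RGS4 activation or potentiation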
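Assay system: HEK293 FlpIn-TREx cells, stable M3R, doxycycline-inducible RGS4 / Probe or stimulus: carbachol, ECmax concentration / Times: overnight RGS4 induction, 30 min dye load 37 °C, 20 min compound RT / Signal: kinetic calcium fluorescence imaging with Fluo4-AM dye, 2 µM / Measure: Agonist-evoked peak-minus-minimum fluorescence over baseline, integrated ratio, B score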
RGS4 inh valid = validation of RGS4 inhibitors; shares compounds with RGS4 inh; HEK293 M3R/RGS4, carbachol calcium Fluo-4 fluorescence; carbachol added at its EC20; 0 = buffer wells, 100 = carbachol control; calcium response, % at 10 µM; hit rate 65% among 1,700; AID 492999;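 active = duplicate-averaged calcium response above the buffer-only control mean plus 5 SD of those controls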;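 note: integrated fluorescence ratio F max minus min over baseline F0; higher response in RGS4-induced cells means RGS4 inhibition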
M3R Ca ctr = counter-screen for RGS4 inhibitors: effect in non-induced cells; hit rate 20% among 1,900; HEK293 M3R non-induced, carbachol calcium Fluo-4; submaximal (EC20) carbachol stimulus; buffer wells 0%, carbachol control wells 100%; AID 493000; shares compounds with RGS4 inh; activity (percent), % at 10 µM; call rule not given here;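 note: RGS4 induction absent so cells express M3R without RGS4; higher means more calcium signal and flags a non-specific hit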
RGS4 inh ctr2 = signal in non-induced cells without carbachol, RGS4 inhibitor counter-screen; shares compounds with RGS4 inh; HEK293 M3R/RGS4 non-induced, Fluo-4 calcium, no carbachol; normalised: buffer wells 0%, carbachol wells 100%; calcium response (agonist-mode artifact), % at 10 µM; hit rate 22% among 1,900;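 active = duplicate-averaged calcium rise in uninduced cells above buffer wells' mean plus 5 SD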
Numbers without * were called inactive; i = inactive; / = no result given.

SMILES	MrgX1 ag	MrgX1 PAM	RGS4 inh	MrgX1 antag	RGS4 pot	RGS4 inh valid	M3R Ca ctr	RGS4 inh ctr2
COc1cc2c(cc1OC)C(NC(=O)c1ccc(C)cc1)CC2=O (stereo not given)	i	i	i	i	i	/	/	/
Cc1ccc(S(=O)(=O)N(C)CC(=O)N/N=C/c2ccc(C)o2)cc1	i	i	i	i	i	/	/	/
CN(Cc1cccc(F)c1)C(=O)C(c1ccccc1)c1ccccc1	i	i	i	i	i	/	/	/
O=C(CSc1nnc(SCc2ccccc2)s1)N/N=C/c1c[nH]c2ccccc12	/	/	i	/	i	i	i	i
COc1cccc(NC2=C(NCCO)C(=O)c3ccccc3C2=O)c1	i	i	i	i	i	/	/	/
CC(=O)Oc1ccc([C@@H]2COc3c(ccc4c3C=CC(C)(C)O4)C2)c(OC(C)=O)c1	i	i	6.1*	i	i	17%*	i	i
Cc1ccc(-c2cc(-c3ccc(F)cc3)nc(N)c2C#N)o1	i	i	6*	i	i	i	i	i
COc1cc(C(O)CO)ccc1O (stereo not given)	i	i	/	i	/	/	/	/
O=C1Nc2ccccc2C1=Nc1ccc(Br)cc1	i	i	i	i	i	/	/	/
O=C(COC(=O)c1ccccc1[N+](=O)[O-])NCCCc1ccccc1	i	i	i	i	i	/	/	/
O=C(NCC1CCCO1)c1sc(=S)n2c1[nH]c(=O)c1ccc(C(=O)N3CCCCC3)cc12 (stereo not given)	i	i	i	i	i	/	/	/
COc1cccc(NC(=O)C2CCC(CNS(=O)(=O)c3cccc4cccnc34)CC2)c1 (stereo not given)	i	i	i	i	i	/	/	/
N#Cc1c(-c2ccccc2)c(-c2ccccc2)nn(CC(=O)NNC(=O)Nc2ccc(Cl)c(Cl)c2)c1=O	i	i	6.5*	i	i	28%*	i	i
CCN(CC)S(=O)(=O)c1ccc(OC)c(NC(=O)CSc2cc(Cl)ccc2Cl)c1	i	i	i	i	i	/	/	/
O=C(CCN1CCN(c2ccccc2)CC1)c1ccc(Cl)cc1	i	i	24*	i	i	i	35%*	20%*
O=C(/C(=C/O)N=Nc1ccccc1)c1ccc(Cl)cc1	i	i	8.7*	i	i	64%*	78%*	i
Cc1ccnc(Nc2nc(-c3ccc(O)cc3O)cs2)c1	i	i	i	i	i	/	/	/
Cc1cc(N=Cc2cc(Br)ccc2O)no1	i	i	7.2*	i	i	7.5%*	i	i
O=S(=O)(Nc1nc2ccccc2nc1Nc1ccc2c(c1)OCCO2)c1cccs1	i	i	i	i	i	/	/	/
COCCNC(=O)c1sc2nc(-c3ccccc3)cn2c1C	i	i	i	i	i	/	/	/
COC(=O)c1sc(NC(=O)CSc2nc3cccnc3n2C2CCCCC2)nc1C	i	i	4.9*	i	i	9.5%*	i	i
CC1N(C)c2cc(NC(=O)c3cccs3)c(P(=O)(Nc3ccc([N+](=O)[O-])cc3)N3CCOCC3)cc2C1(C)C (stereo not given)	i	i	i	i	i	/	/	/
N=C1S/C(=C\c2ccc(-c3ccccc3C(=O)O)o2)C(=O)N1c1ccc2c(c1)OCO2	/	/	i	/	i	/	/	/
O=C(Cn1nc(-c2ccc3c(c2)OCCO3)ccc1=O)Nc1cccc(NC(=O)c2ccccn2)c1	i	i	i	i	i	/	/	/
CC1Cc2ccccc2N1C(=O)c1ccc2nccnc2c1 (stereo not given)	i	i	i	i	i	/	/	/
SMILES	MrgX1 ag	MrgX1 PAM	RGS4 inh	MrgX1 antag	RGS4 pot	RGS4 inh valid	M3R Ca ctr	RGS4 inh ctr2
COc1ccc(C2=NN(c3ccc(C(=O)O)cc3)C(c3ccc(OC)c(OC)c3)C2)cc1 (stereo not given)	i	i	9.3*	i	i	18%*	38%*	i
COc1ccccc1N1CC=C(c2cccc([N+](=O)[O-])c2)NC1=O	i	i	i	i	i	/	/	/
O=C(CCN1C(=O)c2ccccc2C1=O)Nc1ccccc1C(F)(F)F	i	i	i	i	i	/	/	/
Cc1ccc2[nH]c(C(=O)N3CCOCC3)cc2c1	i	i	i	i	i	/	/	/
N#Cc1ccc(C(=O)NCC(c2ccco2)N2CCCC2)cc1 (stereo not given)	i	i	i	i	i	/	/	/
CCCCN1C(=O)C(NC(C)=O)c2cc(Br)ccc21 (stereo not given)	i	i	i	i	i	/	/	/
Cn1c(=O)c2c(ncn2CCOc2ccc(Br)cc2)n(C)c1=O	i	i	i	i	i	/	/	/
Brc1ccccc1OCCCOc1cccc2cccnc12	i	i	i	i	i	/	/	/
CCn1ncc(/C=C/C(=O)NCc2cnn(C)c2C)c1C	i	i	i	i	i	/	/	/
Cc1cc(C(C)(C)C)cc(C)c1C(=O)O	i	i	i	i	i	/	/	/
CN(CCOc1ccc(Cl)c(Cl)c1)Cc1ccccc1	i	i	i	i	i	/	/	/
O=C(O)CCCN1C(=O)/C(=C\C(Cl)=C\c2ccccc2)SC1=S	i	i	15*	i	i	44%*	i	i
COC(=O)c1ccccc1-c1ccc(C(c2c(C)[nH][nH]c2=O)c2c(C)[nH][nH]c2=O)o1	i	i	i	i	i	/	/	/
CCCC(=O)Nc1ccc(C=C(C(C)=O)C(C)=O)cc1	i	i	16*	i	i	32%*	30%*	i
COc1ccc(Nc2nc(NC(C)(C)C)nc(N3CCCC3)n2)c(OC)c1	i	i	i	i	i	i	i	i
C=CCN(CC=C)C(=O)C1CCN(S(=O)(=O)c2ccc(N3CCCC3=O)cc2)CC1	i	i	i	i	i	/	/	/
N#Cc1c(-c2ccccc2)c(-c2ccccc2)nn(CC(=O)NNC(=O)Nc2ccccc2)c1=O	i	i	i	i	i	i	i	i

Assay outcomes (PubChem BioAssay)
